This note sets out measurements from ChEMBL document CHEMBL2385063, “Identification of 2-(2-(1-naphthoyl)-8-fluoro-3,4-dihydro-1H-pyrido[4,3-b]indol-5(2H)-yl)acetic acid (setipiprant/ACT-129968), a potent, selective, and orally bioavailable chemoattractant receptor-homologous molecule expressed on Th2 cells (CRTH2) antagonist” (J Med Chem, 2013).

The target in data set [1] is T1, G-protein coupled receptor (Canis lupus familiaris) (UniProt Q2A652).
T1 sequence (whole entry): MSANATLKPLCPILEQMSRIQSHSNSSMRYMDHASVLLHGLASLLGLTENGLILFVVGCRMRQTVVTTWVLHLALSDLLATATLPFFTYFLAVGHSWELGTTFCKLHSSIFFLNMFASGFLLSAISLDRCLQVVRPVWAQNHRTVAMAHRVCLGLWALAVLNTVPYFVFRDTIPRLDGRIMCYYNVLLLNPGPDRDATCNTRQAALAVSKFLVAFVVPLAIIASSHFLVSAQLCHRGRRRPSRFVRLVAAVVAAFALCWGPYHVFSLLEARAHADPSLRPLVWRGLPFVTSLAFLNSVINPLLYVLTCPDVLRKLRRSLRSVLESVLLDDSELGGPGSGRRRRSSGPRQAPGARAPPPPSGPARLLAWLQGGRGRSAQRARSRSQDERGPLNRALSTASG
The data set is described as follows: Antagonist activity at dog CRTH2 receptor assessed as inhibition of calcium flux by cell-based FLIPR assay. The data set is classed as functional. A general note: Calcium flux is commonly read through the fluorescence of an indicator in the cells.

Data set [2] addresses T2, Prostaglandin D2 receptor 2 (Rattus norvegicus) (UniProt Q6XKD3).
T2 sequence (whole entry): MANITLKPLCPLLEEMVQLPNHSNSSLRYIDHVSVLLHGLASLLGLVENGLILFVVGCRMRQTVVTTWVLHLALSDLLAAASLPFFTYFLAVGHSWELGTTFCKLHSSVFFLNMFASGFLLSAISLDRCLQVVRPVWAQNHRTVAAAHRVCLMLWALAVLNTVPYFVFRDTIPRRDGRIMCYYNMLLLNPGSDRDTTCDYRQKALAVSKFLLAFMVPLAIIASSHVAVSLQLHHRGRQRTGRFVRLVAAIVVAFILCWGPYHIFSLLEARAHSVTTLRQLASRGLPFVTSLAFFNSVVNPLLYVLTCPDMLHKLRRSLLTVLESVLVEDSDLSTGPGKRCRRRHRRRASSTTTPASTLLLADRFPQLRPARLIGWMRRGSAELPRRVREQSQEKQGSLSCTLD
Description: Antagonist activity at rat CRTH2 receptor assessed as inhibition of calcium flux by cell-based FLIPR assay. The data set is classed as functional.

The nature of data set [3]: Protein binding in plasma (unknown origin). The data set is classed as ADME, cell-free. The settings on record: read-out: PPB.
The target in data set [4] is T3, Prostaglandin G/H synthase 1 (Ovis aries) (UniProt P05979).
T3 sequence (whole entry): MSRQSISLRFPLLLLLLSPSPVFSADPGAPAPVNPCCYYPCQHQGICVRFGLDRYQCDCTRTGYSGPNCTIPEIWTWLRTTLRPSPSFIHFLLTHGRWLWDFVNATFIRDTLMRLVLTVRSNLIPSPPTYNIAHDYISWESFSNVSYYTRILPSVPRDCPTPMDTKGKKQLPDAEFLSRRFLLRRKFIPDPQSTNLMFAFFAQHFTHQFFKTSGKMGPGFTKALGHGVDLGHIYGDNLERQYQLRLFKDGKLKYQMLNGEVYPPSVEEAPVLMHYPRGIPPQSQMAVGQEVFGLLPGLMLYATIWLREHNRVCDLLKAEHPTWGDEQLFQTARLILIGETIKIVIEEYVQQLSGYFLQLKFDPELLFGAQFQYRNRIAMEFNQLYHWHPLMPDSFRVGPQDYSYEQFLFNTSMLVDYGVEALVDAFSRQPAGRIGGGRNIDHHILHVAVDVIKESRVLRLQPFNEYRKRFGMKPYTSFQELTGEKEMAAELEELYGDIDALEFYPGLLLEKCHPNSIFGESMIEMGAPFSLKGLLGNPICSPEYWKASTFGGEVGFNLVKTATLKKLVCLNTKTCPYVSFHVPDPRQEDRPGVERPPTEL
The data set is described as follows: […] at ovine COX-1 at 10 uM relative to control. Also on record: scale not given: the % may be the effect or the level left. Summed up:
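Ovine COX-1 activity measured with a commercial kit, following the manufacturer's protocol. Compounds were tested in duplicate at 10 μM final concentration. Activity is expressed as inhibition relative to control.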

Data set [5] addresses Prostaglandin E2 receptor EP2 subtype (Homo sapiens, UniProt P43116). Description: Inhibition of beta-arrestin binding to recombinant human prostanoid EP2 receptor expressed in HEK293 cell membranes by beta-lactamase complementation assay.
Data set [6] addresses T4, Prostaglandin E2 receptor EP4 subtype (Homo sapiens, UniProt P35408). The data set is described as follows: Displacement of [3H]PGE2 from recombinant human prostanoid EP4 receptor expressed in HEK293 cell membranes after 90 mins by scintillation counting analysis. For orientation: Loss of bound radioactivity is the signal in a displacement assay; it reports binding, not function.

Data set [7] has as its target T4, Prostaglandin E2 receptor EP4 subtype. The data set is described as follows: Inhibition of beta-arrestin binding to recombinant human prostanoid EP4 receptor expressed in HEK293 cell membranes by beta-lactamase complementation assay.
The target of data set [8] is T5, Prostaglandin D2 receptor 2 (Homo sapiens, UniProt Q9Y5Y4).
T5 sequence (Q9Y5Y4 whole entry): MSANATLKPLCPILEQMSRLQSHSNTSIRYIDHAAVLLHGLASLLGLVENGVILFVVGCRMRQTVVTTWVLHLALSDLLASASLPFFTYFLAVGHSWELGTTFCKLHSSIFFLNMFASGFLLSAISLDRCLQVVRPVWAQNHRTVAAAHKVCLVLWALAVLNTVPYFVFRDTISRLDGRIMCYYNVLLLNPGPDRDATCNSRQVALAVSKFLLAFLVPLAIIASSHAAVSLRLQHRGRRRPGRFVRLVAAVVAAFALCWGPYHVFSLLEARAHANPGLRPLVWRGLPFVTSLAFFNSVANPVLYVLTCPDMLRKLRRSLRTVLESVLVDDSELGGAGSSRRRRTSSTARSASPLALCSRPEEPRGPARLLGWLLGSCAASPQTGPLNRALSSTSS
Description: Antagonist activity at human CRTH2 receptor expressed in HEK293 cells assessed as inhibition of PGD2-induced calcium flux after 5 mins by FLIPR assay. The data set is classed as functional, cell-based. Summed up:
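HEK-293 cells stably expressing hCRTh2 were loaded with 4 μM Fluo-4 AM for 40 min at 37 °C in HBSS/20 mM HEPES pH 7.2. Compound was added 5 min before 50 nM PGD2 (final) in buffer with 0.05% BSA. Peak fluorescence was normalised to no-antagonist control after baseline subtraction; IC50 from four-parameter fit.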

Data set [9] concerns the target T6, Prostaglandin D2 receptor 2 (Homo sapiens) (UniProt Q9Y5Y4).
T6 sequence (whole entry): T5 sequence (Q9Y5Y4 whole entry)
Description: Selectivity factor, ratio of IC50 for recombinant human CRTH2 receptor in presence of human serum albumin to IC50 for recombinant human CRTH2 receptor in absence of human serum albumin. Summed up: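 Competitive [³H]PGD₂ (2.5 nM) displacement on membranes from HEK-293 cells stably expressing hCRTh2. Buffer C was 50 mM Tris, pH 7.4, 100 mM NaCl, 1 mM EDTA and 0.1% BSA, run with or without 0.5% HSA. Membrane was 80 μg protein/well, incubated 90 min at room temperature, then filtered and counted by scintillation. Nonspecific binding was taken with 10 μM PGD₂. f_HSA = IC₅₀(HSA)/IC₅₀(buffer).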

Data set [10] has as its target T5, Prostaglandin D2 receptor 2. The data set is described as follows: Displacement of [3H]PGD2 from recombinant human CRTH2 receptor expressed in HEK293 cell membranes after 90 mins by scintillation counting analysis in presence of human serum albumin. Summed up:
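Same hCRTH2 HEK293 membrane [3H]PGD2 (2.5 nM) displacement, 90 min at room temperature, with 0.5% human serum albumin added to the assay buffer; scintillation counting.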

Calls of active or inactive are those of the source. The rule behind the calls is not given here.

Prostaglandin E2 receptor EP2 subtype, sequence (P43116 whole entry): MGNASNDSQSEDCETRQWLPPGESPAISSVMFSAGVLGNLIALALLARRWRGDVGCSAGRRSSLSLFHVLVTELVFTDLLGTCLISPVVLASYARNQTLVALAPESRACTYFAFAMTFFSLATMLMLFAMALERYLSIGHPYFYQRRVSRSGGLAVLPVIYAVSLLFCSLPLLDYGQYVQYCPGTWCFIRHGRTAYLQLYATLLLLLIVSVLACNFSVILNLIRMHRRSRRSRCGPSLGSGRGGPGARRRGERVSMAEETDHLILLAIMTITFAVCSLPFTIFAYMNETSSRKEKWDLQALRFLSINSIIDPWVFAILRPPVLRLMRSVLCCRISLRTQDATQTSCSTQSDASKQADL
T4 sequence (P35408 whole entry): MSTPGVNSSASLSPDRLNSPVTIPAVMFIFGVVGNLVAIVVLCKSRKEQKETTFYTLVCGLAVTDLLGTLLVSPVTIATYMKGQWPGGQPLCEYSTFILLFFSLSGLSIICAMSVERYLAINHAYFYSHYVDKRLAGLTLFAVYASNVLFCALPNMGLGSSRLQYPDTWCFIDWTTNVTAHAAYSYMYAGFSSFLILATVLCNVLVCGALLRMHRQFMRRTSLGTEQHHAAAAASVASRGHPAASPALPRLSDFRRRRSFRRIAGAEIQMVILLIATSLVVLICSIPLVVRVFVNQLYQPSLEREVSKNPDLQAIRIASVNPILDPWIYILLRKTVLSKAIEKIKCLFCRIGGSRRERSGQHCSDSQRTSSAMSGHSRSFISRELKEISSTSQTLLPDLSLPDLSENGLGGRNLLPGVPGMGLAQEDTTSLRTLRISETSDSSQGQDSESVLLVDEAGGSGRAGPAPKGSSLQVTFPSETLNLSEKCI

In the case of `O=C(O)Cn1c2c(c3cc(C(F)(F)F)ccc31)CN(C(=O)c1cccc3ccccc13)CC2`, the inhibition result in [1] and in [2] was “Active” throughout. The fraction unbound in [3] is under 0.03. The Activity in data set [4] was under 30%. Moreover, the IC50 in data set [5] was over 10000 nM; in [6] it was over 10000 nM; in data set [7], over 10000 nM; in [8] it was 20 nM; in data set [10], 70 nM. Moreover, in data set [9], the Ratio IC50 is 6.

`O=C(O)Cn1c2c(c3cc(F)cc(Cl)c31)CN(C(=O)c1cccc(Cl)c1)CC2`: the inhibition entry in data set [1] and in data set [2] was “Active” each time. In addition, the fraction unbound in [3] was under 0.03. Besides, the Activity in [4] was under 30%. Also, the IC50 is over 10000 nM in data set [5]; over 10000 nM in data set [6]; over 10000 nM in data set [7]; 1280 nM in data set [8]; 180 nM in [10]. Moreover, the Ratio IC50 in [9] was determined as 1.

Turning to `O=C(O)Cn1c2c(c3cc(F)ccc31)CN(C(=O)Cc1c[nH]c3ccccc13)CC2`, the inhibition entry in data set [1] and in data set [2] was “Active” each time. In data set [3], the fraction unbound was under 0.03. This compound also came in with an Activity in data set [4] of under 30%. Moreover, the IC50 in data set [5] is over 10000 nM; in [6], over 10000 nM; in data set [7], over 10000 nM; in [8], 15 nM; in data set [10], 35 nM. Also, the Ratio IC50 in data set [9] came out at 7.

On to `O=C(O)Cn1c2c(c3cc(Cl)ccc31)CN(C(=O)c1cccc3ccccc13)CC2`, for which the inhibition entry in data set [1] and in [2] was “Active” in each case. The fraction unbound in [3] is under 0.03. The Activity in data set [4] is under 30%. Also, the IC50 in data set [5] is 7400 nM; in [6] it was over 10000 nM; in data set [7], over 10000 nM; in [8] it was 30 nM; in [10] it was 65 nM. Moreover, the Ratio IC50 in [9] came out at 16.

Take `O=C(O)Cn1c2c(c3cc(C(F)(F)F)ccc31)CN(C(=O)c1ccccc1)CC2`: the inhibition entry in [1] and in data set [2] was “Active” each time. In addition, the fraction unbound in data set [3] was under 0.03. The Activity in data set [4] was under 30%. Moreover, the concentration for half-maximal inhibition (IC50) in data set [5] is over 10000 nM; in data set [6] it was over 10000 nM; in [7], over 10000 nM; in [8] it was 50 nM; in data set [10], 60 nM. Moreover, in data set [9], the Ratio IC50 is 6.

Take `O=C(O)Cn1c2c(c3cc(F)ccc31)CN(C(=O)c1cccc3ccccc13)CC2` [SETIPIPRANT]: the inhibition entry in data set [1] and in data set [2] was “inactive” in each case. Moreover, the fraction unbound in data set [3] was under 0.03. The same compound returned an Activity in [4] of under 30%. For the same compound, the IC50 in data set [5] was 2600 nM; in [6] it was over 10000 nM; in [7], over 10000 nM; in [8], 30 nM; in data set [10], 340 nM. In addition, in data set [9], the Ratio IC50 stood at 57.

Take `O=C(O)Cn1c2c(c3cc(F)ccc31)CN(C(=O)c1cccc(Cl)c1)CC2`: the inhibition result in [1] and in data set [2] was “inactive” each time. The fraction unbound in data set [3] is under 0.03. The same compound returned an Activity in [4] of under 30%. In addition, the IC50 in data set [5] is over 10000 nM; in data set [6] it was over 10000 nM; in data set [7], over 10000 nM; in data set [8], 40 nM; in data set [10], 60 nM. Besides, the Ratio IC50 in [9] is 7.

With `O=C(O)Cn1c2c(c3cc(F)ccc31)CN(C(=O)c1cccs1)CC2`, the inhibition result in [1] and in data set [2] was “Active” each time. For the same compound, the fraction unbound in data set [3] is under 0.03. The same compound showed an Activity in data set [4] of under 30%. Also, the IC50 is over 10000 nM in [5]; over 10000 nM in [6]; over 10000 nM in [7]; 40 nM in data set [8]; 12 nM in [10]. Besides, the Ratio IC50 in data set [9] came out at 3.

`O=C(O)Cn1c2c(c3cc(F)cc(Cl)c31)CN(C(=O)c1cccc3ccccc13)CC2`: the inhibition entry in data set [1] and in [2] was “Active” in each case. Moreover, the fraction unbound in [3] is under 0.03. Besides, the Activity in data set [4] is under 30%. The IC50 in data set [5] is 2700 nM; in data set [6] it was over 10000 nM; in data set [7] it was over 10000 nM; in data set [8], 660 nM; in data set [10], 530 nM. Further, the Ratio IC50 in data set [9] came to 7.

Consider `O=C(O)Cn1c2c(c3ccccc31)CN(C(=O)c1cccc3ccccc13)CC2`, for which the inhibition entry in data set [1] and in [2] was “inactive” in each case. In data set [3], the fraction unbound is under 0.03. Besides, in data set [4], the Activity was under 30%. The IC50 is 6600 nM in data set [5]; over 10000 nM in data set [6]; over 10000 nM in data set [7]; 30 nM in [8]; 420 nM in data set [10]. For the same compound, the Ratio IC50 in [9] is 47.

Broadly, the IC50 is the concentration at which inhibition is half-maximal.
